Measured values from ChEMBL document CHEMBL4613294, “Inhibition of Nonessential Bacterial Targets: Discovery of a Novel Serine O-Acetyltransferase Inhibitor” (ACS Med Chem Lett, 2020).
≈ marks a conversion by molar mass, not a printed value. Calls of active or inactive are those of the source. The calls are words filed in the database; no cut-off is given here.

Key:
[1] = system: Salmonella enterica subsp. enterica serovar Typhimurium; test: Inhibition of Salmonella typhimurium Serine acetyltransferase expressed in Escherichia coli Tuner(TM) BL21(DE3) cells at 100 uM using acetylCo-A and L-serine as substrate measured every 27 secs for 5 mins by DNTB reagent-based UV-Visible spectrophotometric method relative to control
Procedure, shortened: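 Recombinant StSAT activity followed indirectly with Ellman's reagent: CoASH released from acetyl-CoA plus L-Ser gives TNB, read by absorbance at pH above 7 (ε 14 000 M–1 cm–1) in 96-well format. Compounds at 100 μM, kinetic reads at 27 s intervals, % inhibition taken at 180 s endpoint. Hits at ≥40% retested at 100 μM.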

[2] = Inhibition of Salmonella typhimurium Serine acetyltransferase expressed in Escherichia coli Tuner(TM) BL21(DE3) cells using acetylCo-A and L-serine as substrate measured every 27 secs for 5 mins by DNTB reagent-based UV-Visible spectrophotometric method; set-up: species or system Salmonella enterica subsp. enterica serovar Typhimurium
[3] = system: Escherichia coli; test: Antibacterial activity against Escherichia coli ATCC 25922 incubated in LB 20% minimal medium lacking cysteine for 16 to 24 hrs by CLSI-based broth microdilution assay; assay type: functional
[4] = system: Escherichia coli; test: Antibacterial activity against Escherichia coli ATCC 25922 incubated in MHB medium for 16 to 24 hrs by CLSI-based broth microdilution assay; assay type: functional
[5] = system: Staphylococcus aureus; test: Antibacterial activity against methicillin-resistant Staphylococcus aureus ATCC 33591 after 12 hrs by resazurin dye based assay; assay type: functional; details: ATCC 33591, 12 h
[6] = system: Salmonella enterica subsp. enterica serovar Typhimurium; test: Inhibition of Salmonella typhimurium Serine acetyltransferase expressed in Escherichia coli Tuner(TM) BL21(DE3) cells at 50 to 200 uM using acetylCo-A and L-serine as substrate measured every 27 secs for 5 mins by DNTB reagent-based UV-Visible spectrophotometric method
[7] = Solubility of compound at 200 uM; assay type: physicochemical

| Compound | inhibition [1] [%] | IC50 [2] [µM] | MIC [3] [µg/mL] | MIC [4] [µg/mL] | MIC [5] [µg/mL] | inhibition [6] | solubility [7] |
| --- | --- | --- | --- | --- | --- | --- | --- |
| O=C(Nc1ncc([N+](=O)[O-])s1)c1csnn1 | 68 | 48.6 | 64 (≈ 249 µM) | > 128 |  |  |  |
| CC1(C)CCC[C@]2(C)C1CC[C@]1(O)[C@H](O)C3=C(CO)C(=O)OC3=C[C@H]12 (some centres not stated) |  |  |  |  | 25 (≈ 71.7 µM) |  |  |
| COc1cc(NC(=O)c2cc(-c3ccc(OC)c(S(N)(=O)=O)c3)[nH]n2)cc(OC)c1 | 52 |  | > 128 | > 128 |  | Active | Insoluble |
| COc1cccc(NC(=O)c2cc(-c3ccc(OC)c(S(N)(=O)=O)c3)[nH]n2)c1 | 75 | 13.6 | > 128 | > 128 |  |  |  |
| CC1=C2[C@@H](OC1=O)C(=O)[C@@H]1[C@@](O)(CCC3C(C)(C)CCC[C@]31C)[C@H]2O (some centres not stated) |  |  |  |  | 12.5 (≈ 35.9 µM) |  |  |
| Cc1snnc1C(=O)Nc1ncc([N+](=O)[O-])s1 | 72 | 47.8 | > 128 | > 128 |  |  |  |
| C=CCSc1nc2c(c(=O)[nH]1)C(c1ccc(OCC(N)=O)cc1)CC(=O)N2 (configuration not stated) | 57 | 84.1 | > 128 | > 128 |  |  |  |
| COc1ccc(-c2cc(C(=O)NCc3ccccc3)n[nH]2)cc1S(N)(=O)=O | 79 | 52.8 | > 128 | > 128 |  |  |  |
